The results in this text go back to ChEMBL document CHEMBL3588766 (Bioorg Med Chem, 2015).

The target in data set [1] is T1, Bile acid receptor (Homo sapiens, UniProt Q96RI1).
T1 sequence (Q96RI1 whole entry): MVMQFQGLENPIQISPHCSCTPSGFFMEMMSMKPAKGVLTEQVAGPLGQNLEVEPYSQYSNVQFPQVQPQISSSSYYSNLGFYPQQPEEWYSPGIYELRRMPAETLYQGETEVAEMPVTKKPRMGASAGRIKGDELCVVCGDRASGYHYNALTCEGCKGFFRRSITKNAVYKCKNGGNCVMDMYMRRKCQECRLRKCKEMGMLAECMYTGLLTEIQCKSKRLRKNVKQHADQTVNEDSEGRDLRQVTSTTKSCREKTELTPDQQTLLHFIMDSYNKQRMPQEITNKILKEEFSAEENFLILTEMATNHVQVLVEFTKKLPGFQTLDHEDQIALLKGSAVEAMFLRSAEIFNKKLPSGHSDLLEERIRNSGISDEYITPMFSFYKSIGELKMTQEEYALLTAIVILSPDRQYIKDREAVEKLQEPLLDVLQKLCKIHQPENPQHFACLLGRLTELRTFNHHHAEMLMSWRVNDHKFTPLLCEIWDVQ
Description: Agonist activity at human full length FXR expressed in HeLa cells cotransfected with pSG5-human RXR after 24 hrs by Dual-Glo luciferase reporter gene assay. Format: cell-based.

Data set [2] in a line: Solubility of the compound in 1% aqueous DMSO solution by HPLC analysis. Format: physicochemical.
Data set [3] can be described thus: Metabolic stability in Sprague-Dawley rat liver microsomes assessed as compound remaining at 10 uM by HPLC analysis. The data set is classed as ADME. As to conditions: read-out: Stability. The method in brief: (§1)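 Compound at 10 µM final, preincubated 5 min at 37 °C in 0.1 M phosphate buffer pH 7.4 with NADPH-regenerating system, then Sprague–Dawley rat liver microsomes added. Stopped with ice-cold methanol at 0, 15, 30, 60 min. Remaining parent quantified by phenyl-column HPLC (UV 330/254 nm) against an external calibration. Controls run without NADPH and with heat-inactivated microsomes.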
(In general: Microsomes from liver hold many membrane-bound enzymes, among them those of drug oxidation.)

The nature of data set [4]: Metabolic stability in Sprague-Dawley rat liver microsomes assessed as compound remaining at 10 uM after 15 mins by HPLC analysis. Format: ADME. As to conditions: read-out: Stability. The method in brief: as §1
Data set [5] can be described thus: Metabolic stability in Sprague-Dawley rat liver microsomes assessed as compound remaining at 10 uM after 30 mins by HPLC analysis. Format: ADME. The following applies: read-out: Stability. Put shortly: as §1
Data set [6] is described as follows: Metabolic stability in Sprague-Dawley rat liver microsomes assessed as compound remaining at 10 uM after 60 mins by HPLC analysis. Format: ADME. The following applies: read-out: Stability. The method in brief: as §1
The test system of data set [7] is HepG2. Description: Cytotoxicity against human HepG2 cells at 5 uM after 48 hrs by LDH assay (reference value: 0%). The data set is classed as cell-based. The following applies: hepg2, 48 h. The method in brief:
(§2)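 HepG2 at 3*10⁴ cells/well, moved to 1% charcoal-stripped FCS medium after 24 h, then compound for 48 h. Triton X-100 (2%) added 2 h before reading as 100% lysis control; untreated = 0%. Supernatant mixed with LDH substrate for 20 min, absorbance 490 nm against 690 nm reference. Triplicates, ≥4 independent repeats.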

Data set [8] has as its system HepG2. Put plainly: Cytotoxicity against human HepG2 cells at 10 uM after 48 hrs by LDH assay (reference value: 0%). Format: cell-based. As to conditions: hepg2, 48 h. Put shortly:
as §2

Data set [9] has as its system HepG2. Put plainly: Cytotoxicity against human HepG2 cells at 50 uM after 48 hrs by LDH assay (reference value: 0%). Format: cell-based. As to conditions: hepg2, 48 h. The method in brief:
as §2

Data set [10] can be described thus: Cytotoxicity against human HepG2 cells assessed as cell proliferation at 5 uM after 48 hrs by WST-1 assay (Rvb =100%). The data set is classed as cell-based. The following applies: read-out: Activity. The method in brief: (§3)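 HepG2 seeded at 3*10⁴ cells/well in 10% FCS DMEM; after 24 h switched to 1% charcoal-stripped FCS and exposed to compound for 48 h. Revlotron 100 µM as positive control; Zileuton 100 µM and DMEM/1% DMSO as negative controls. WST reagent for 45 min, absorbance 450/620 nm, untreated set to 100%. Triplicates, ≥4 repeats.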

Data set [11] is described as follows: Cytotoxicity against human HepG2 cells assessed as cell proliferation at 10 uM after 48 hrs by WST-1 assay (Rvb =100%). The data set is classed as cell-based. As to conditions: read-out: Activity. The method in brief:
as §3
(Formazan colour is commonly taken as a measure of viable cells.)

A short description of data set [12]: Cytotoxicity against human HepG2 cells assessed as cell proliferation at 50 uM after 48 hrs by WST-1 assay (Rvb =100%). The data set is classed as cell-based. The following applies: read-out: Activity. The method in brief:
as §3

Data set [13] has as its target T2, Bile acid receptor (Homo sapiens) (UniProt Q96RI1).
T2 sequence (whole entry): T1 sequence (Q96RI1 whole entry)
Put plainly: Partial agonist activity at FXR in human HepG2 cells assessed as induction of BSEP gene expression at 0.1 uM after 24 hrs by qRT-PCR analysis (reference value: 100%). Format: cell-based. Put shortly:
(§4)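 HepG2 (BSEP, SHP, OSTα) or HT-29 (IBABP) cells seeded at 2*10⁶/well, moved to MEM with 1% charcoal-stripped FCS for 24 h, then treated 24 h with 0.1 µM compound in 0.1% DMSO; CDCA 50 µM as reference. Total RNA extracted; qRT-PCR in duplicate, ≥4 independent experiments, comparative ΔΔCt quantification.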
A general note: In qPCR the cycle at which signal appears reflects the starting amount.

Data set [14] has as its target T2, Bile acid receptor (Homo sapiens). Put plainly: Partial agonist activity at FXR in human HepG2 cells assessed as induction of SHP gene expression at 0.1 uM after 24 hrs by qRT-PCR analysis (reference value: 100%). The data set is classed as cell-based. Put shortly: as §4
The target is the same in data set [15]. Description: Partial agonist activity at FXR in human HepG2 cells assessed as induction of OST-alpha gene expression at 0.1 uM after 24 hrs by qRT-PCR analysis (reference value: 100%). Format: cell-based. Put shortly:
as §4

For data set [16] the target is unchanged. Put plainly: Partial agonist activity at FXR in human HT-29 cells assessed as induction of IBABP gene expression at 0.1 uM after 24 hrs by qRT-PCR analysis (reference value: 100%). Format: cell-based. Put shortly:
as §4

The target is the same in data set [17]. Put plainly: Agonist activity at human full length FXR expressed in HeLa cells cotransfected with pSG5-human RXR at 30 uM after 24 hrs by Dual-Glo luciferase reporter gene assay. Format: cell-based. Put shortly:
(§5)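 HeLa cells, seeded 8,000/well 24 h ahead, calcium phosphate transfected with pcDNA3-hFXR (CMV), pSG5-hRXR, BSEP-promoter firefly luciferase and pRL-SV40 renilla control. Medium at 0.5% charcoal-stripped FCS; compound in 0.1% DMSO for 24 h. Dual-Glo firefly/renilla ratio, expressed relative to 3 µM GW4064. Triplicate wells, ≥3 independent runs.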

The target is the same in data set [18]. Description: Antagonist activity at human full length FXR expressed in HeLa cells cotransfected with pSG5-human RXR at 30 uM after 24 hrs by Dual-Glo luciferase reporter gene assay. Format: cell-based.
Data set [19] has as its target T1, Bile acid receptor. Description: Antagonist activity at human full length FXR expressed in HeLa cells cotransfected with pSG5-human RXR after 24 hrs by Dual-Glo luciferase reporter gene assay. Format: cell-based.
The target in data set [20] is T2, Bile acid receptor (Homo sapiens). Description: Agonist activity at human full length FXR expressed in HeLa cells cotransfected with pSG5-human RXR at 50 uM after 24 hrs by Dual-Glo luciferase reporter gene assay. The data set is classed as cell-based. Put shortly:
as §5

A short description of data set [21]: Solubility of the compound in 1% aqueous DMSO solution measured after 4 hrs by HPLC analysis. The data set is classed as physicochemical.
Data set [22] has as its target T2, Bile acid receptor (Homo sapiens). Put plainly: Agonist activity at human full length FXR expressed in HeLa cells cotransfected with pSG5-human RXR at 10 uM after 24 hrs by Dual-Glo luciferase reporter gene assay. Format: cell-based. The method in brief: as §5
The target is the same in data set [23]. Description: Antagonist activity at human full length FXR expressed in HeLa cells cotransfected with pSG5-human RXR at 10 uM after 24 hrs by Dual-Glo luciferase reporter gene assay. The data set is classed as cell-based.

Each structure is given as a SMILES string. Values after ≈ are worked out from the molar mass of the structure shown. Active and inactive are the calls of the source. The rule behind the calls is not given here.

Broadly, the EC50 is the concentration needed to bring the measured effect to its halfway point. Read a high EC50 as lower potency in that assay. Consider `COc1ccc(-c2nc(-c3ccccc3C)no2)cc1`, for which the concentration giving a half-maximal response (EC50) in [1] was determined as 120 nM.

The solubility is the dissolved amount per volume that the medium holds. High values mean a readily soluble substance, low ones a poorly soluble substance. The compound `Cc1ccccc1-c1noc(-c2cccc(C(=O)O)c2)n1` returned an EC50 in data set [1] of 7.2 nM. In data set [2], this compound had a solubility of 33 µg/mL (≈ 118 µM). Also, the remaining at 10 µM in [3] is 99.4%. In addition, the remaining at 0.25 h, 10 µM in data set [4] worked out at 84.6%. In addition, the remaining at 0.5 h, 10 µM in [5] was 71.3%. In addition, in data set [6], the remaining at 1 h, 10 µM was 53.9%. The Activity in [7] was determined as 0%; in data set [8] it was 0%; in data set [9], 15%; in data set [13], 395%; in [14], 515%; in data set [15] it was 339%. Further, the Activity in data set [16] was 295%. Also, the viability at 48 h, 5 µM in [10] was 109%. In addition, in data set [11], the viability at 48 h, 10 µM came out at 87%. Moreover, in data set [12], the viability at 48 h, 50 µM is 86%.

Take `COc1ccc(-c2sc(-c3ccc(C)cc3)nc2O)cc1`: in data set [17], the outcome was inactive. Besides, the inhibition entry in data set [18] is “inactive”.

Regarding `c1ccc(-c2noc(-c3ccccc3)n2)cc1`, in [1], a half-maximal effect (EC50) was put at 530 nM.

`Cc1ccccc1-c1noc(-c2ccc(C(=O)O)cc2)n1` returned an EC50 in [1] of 220 nM.

`COc1ccc(-c2nc(-c3cccc(C(F)(F)F)c3)no2)cc1` gave an EC50 in data set [1] of 2900 nM.

In [1], `Cc1ccc(-c2noc(-c3ccc(Cl)cc3)n2)cc1` came in with a concentration for a half-maximal effect (EC50) of 410 nM.

The IC50 is the concentration that gives 50% inhibition. A higher IC50 goes with a need for much substance. Regarding `COc1ccc(-c2nc(-c3ccccc3)no2)cc1`, the IC50 in data set [19] came to 16400 nM.

`CC(C)c1nc(-c2ccccc2)no1`: the Activity in data set [20] was found to be 12.3%.

Take `CCN(CC)c1ccc2cc(-c3nc(-c4ccccc4)no3)c(=O)oc2c1`: the EC50 in data set [1] stood at 460 nM. In data set [2], this compound registered a solubility of 10.1 µg/mL (≈ 27.9 µM). Besides, in data set [21], the solubility at 4 h turned out to be 9.98 µg/mL (≈ 27.6 µM).

Compound `Brc1ccc(-c2nc(-c3ccccc3)no2)cc1` came in with a concentration for a half-maximal effect (EC50) in [1] of 350 nM.

Consider `Oc1ccc(-c2nc(-c3ccccc3)no2)cc1`, for which the result in data set [22] was inactive. In data set [23], the inhibition entry is “inactive”.
